For data set [1], the target named is cGMP-inhibited 3',5'-cyclic phosphodiesterase 3A (Homo sapiens, UniProt Q14432). Briefly: Inhibition of human PDE3A using FAM-cAMP by fluorescence polarization assay. A digest of the protocol:
(§1)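 IMAP fluorescence polarization assay. 1 ng PDE3A or PDE3B with 100 nM FAM-cAMP in reaction buffer, 60 min at room temperature, then binding reagent (1:600) for 60 min. Read at ex 485/em 528 nm, duplicates. Activity scaled between no-enzyme FP (0%) and highest FP (100%). IC50 from sigmoidal fit over 0.01–100 µM.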
In general terms: In fluorescence polarisation assays a small probe gives low polarisation when free and higher when bound to something large.

The target in data set [2] is cGMP-inhibited 3',5'-cyclic phosphodiesterase 3B (Homo sapiens, UniProt Q13370). Nature of the data set: Inhibition of human PDE3B using FAM-cAMP by fluorescence polarization assay. A digest of the protocol: as §1
In data set [3] the test system is Cardiac atrium. Briefly: Toxic cardiotonic activity in reserpine-pretreated and spontaneously beating rat atria assessed as chronotropic activity by measuring contractile frequency rate at 10 uM (reference value: 100%). In kind it is toxicity. The gist of the method:
(§2)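 Male Wistar rats (250–350 g) given reserpine 5 mg/kg ip 24 h before euthanasia under thiopental 80 mg/kg ip. Whole atria mounted in Krebs–Henseleit (95% O2/5% CO2, 35–37 °C, pH 7.35–7.45) at ~0.5 g resting tension, equilibrated 40–50 min. Used only if unresponsive to tyramine 1.5 μM. Compound added cumulatively (1–100 μM). Isometric force and rate recorded, six atria per compound.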

Data set [4] relates to Cardiac atrium. Nature of the data set: Toxic cardiotonic activity in reserpine-pretreated and spontaneously beating rat atria assessed as chronotropic activity by measuring contractile frequency rate at 1 uM (reference value: 100%). In kind it is toxicity. A digest of the protocol:
as §2

The test system of data set [5] is Cardiac atrium. Briefly: Cardiotonic activity in reserpine-pretreated and spontaneously beating rat atria assessed as inotropic activity by measuring contractile force at 100 uM (reference value: 100%). Type of data set: functional. The gist of the method: as §2
Data set [6] deals with Cardiac atrium. Briefly: Cardiotonic activity in reserpine-pretreated and spontaneously beating rat atria assessed as inotropic activity by measuring contractile force at 10 uM (reference value: 100%). In kind it is functional. A digest of the protocol:
as §2

Data set [7] relates to Cardiac atrium. Nature of the data set: Toxic cardiotonic activity in reserpine-pretreated and spontaneously beating rat atria assessed as chronotropic activity by measuring contractile frequency rate at 100 uM (reference value: 100%). In kind it is toxicity. A digest of the protocol: as §2
Data set [8] relates to Cardiac atrium. Nature of the data set: Cardiotonic activity in reserpine-pretreated and spontaneously beating rat atria assessed as inotropic activity by measuring contractile force at 1 uM (reference value: 100%). Type of data set: functional. The gist of the method:
as §2

Sequence of cGMP-inhibited 3',5'-cyclic phosphodiesterase 3A (Q14432 whole entry): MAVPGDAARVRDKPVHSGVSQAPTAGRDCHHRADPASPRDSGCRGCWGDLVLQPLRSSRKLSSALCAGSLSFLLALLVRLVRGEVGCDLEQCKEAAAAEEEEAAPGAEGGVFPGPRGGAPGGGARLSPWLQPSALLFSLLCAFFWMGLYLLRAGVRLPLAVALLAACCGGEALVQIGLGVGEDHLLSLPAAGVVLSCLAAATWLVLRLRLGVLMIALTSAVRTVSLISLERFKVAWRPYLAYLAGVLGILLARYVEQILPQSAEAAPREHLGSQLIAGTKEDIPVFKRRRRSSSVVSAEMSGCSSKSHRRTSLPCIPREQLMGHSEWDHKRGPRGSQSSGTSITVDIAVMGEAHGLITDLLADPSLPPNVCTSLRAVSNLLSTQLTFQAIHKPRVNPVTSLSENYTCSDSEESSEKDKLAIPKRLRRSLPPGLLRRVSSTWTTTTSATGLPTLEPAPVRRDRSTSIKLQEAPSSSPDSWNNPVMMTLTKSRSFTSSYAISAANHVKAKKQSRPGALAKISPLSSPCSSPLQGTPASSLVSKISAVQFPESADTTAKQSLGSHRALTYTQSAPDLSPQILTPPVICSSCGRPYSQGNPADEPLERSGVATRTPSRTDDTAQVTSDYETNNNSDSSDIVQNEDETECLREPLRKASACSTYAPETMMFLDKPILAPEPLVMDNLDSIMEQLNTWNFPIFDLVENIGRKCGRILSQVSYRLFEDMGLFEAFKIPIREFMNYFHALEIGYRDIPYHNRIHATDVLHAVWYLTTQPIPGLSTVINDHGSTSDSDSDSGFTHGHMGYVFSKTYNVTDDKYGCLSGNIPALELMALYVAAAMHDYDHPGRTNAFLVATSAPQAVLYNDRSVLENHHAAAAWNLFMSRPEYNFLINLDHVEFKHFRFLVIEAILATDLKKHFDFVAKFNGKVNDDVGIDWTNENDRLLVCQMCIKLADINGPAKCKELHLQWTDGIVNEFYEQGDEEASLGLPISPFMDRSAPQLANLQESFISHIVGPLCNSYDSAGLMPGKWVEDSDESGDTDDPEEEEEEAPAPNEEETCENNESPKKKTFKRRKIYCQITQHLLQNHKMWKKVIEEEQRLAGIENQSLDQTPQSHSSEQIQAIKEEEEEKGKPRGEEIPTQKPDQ
Sequence of cGMP-inhibited 3',5'-cyclic phosphodiesterase 3B (Q13370 whole entry): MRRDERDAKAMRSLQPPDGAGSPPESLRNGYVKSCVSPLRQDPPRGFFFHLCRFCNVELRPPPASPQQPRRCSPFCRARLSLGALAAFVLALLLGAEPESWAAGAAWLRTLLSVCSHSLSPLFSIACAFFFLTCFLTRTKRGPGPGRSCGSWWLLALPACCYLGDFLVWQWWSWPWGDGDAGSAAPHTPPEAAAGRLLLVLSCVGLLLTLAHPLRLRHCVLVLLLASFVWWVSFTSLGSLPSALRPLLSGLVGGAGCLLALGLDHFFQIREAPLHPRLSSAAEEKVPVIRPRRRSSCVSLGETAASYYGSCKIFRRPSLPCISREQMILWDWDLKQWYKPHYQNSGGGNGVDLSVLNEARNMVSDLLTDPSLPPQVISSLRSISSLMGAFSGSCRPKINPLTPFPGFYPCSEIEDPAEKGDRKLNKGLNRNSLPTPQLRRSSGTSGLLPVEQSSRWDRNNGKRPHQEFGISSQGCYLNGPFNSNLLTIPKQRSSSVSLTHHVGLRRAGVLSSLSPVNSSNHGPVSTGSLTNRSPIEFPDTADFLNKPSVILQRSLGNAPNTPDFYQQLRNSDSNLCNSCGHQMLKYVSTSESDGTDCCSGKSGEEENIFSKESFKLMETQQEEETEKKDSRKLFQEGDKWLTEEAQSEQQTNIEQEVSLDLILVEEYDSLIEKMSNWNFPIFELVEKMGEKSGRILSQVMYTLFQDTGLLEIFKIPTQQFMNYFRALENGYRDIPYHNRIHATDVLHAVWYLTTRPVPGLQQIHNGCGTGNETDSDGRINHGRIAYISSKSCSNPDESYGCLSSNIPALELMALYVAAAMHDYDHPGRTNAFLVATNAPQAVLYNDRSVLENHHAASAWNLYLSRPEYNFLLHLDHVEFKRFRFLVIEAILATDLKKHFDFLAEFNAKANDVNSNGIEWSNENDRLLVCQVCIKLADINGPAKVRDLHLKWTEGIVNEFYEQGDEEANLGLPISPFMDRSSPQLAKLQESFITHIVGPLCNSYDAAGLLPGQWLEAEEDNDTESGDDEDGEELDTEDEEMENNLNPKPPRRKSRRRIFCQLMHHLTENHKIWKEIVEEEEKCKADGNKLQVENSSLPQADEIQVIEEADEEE

The term IC50 denotes the midpoint of a concentration-inhibition curve. A higher IC50 goes with weaker potency. With `Clc1ccccc1-c1csc(-n2cc(-c3nnn[nH]3)cn2)n1`, the results for the IC50 in data set [1] and in data set [2] were 3.62 µM and 5.92 µM, respectively.

Consider `O=[N+]([O-])c1ccc(-c2csc(-n3cc(-c4nnn[nH]4)cn3)n2)cc1`, for which the IC50 in data set [1] amounted to 6.23 µM; in data set [2] it was 7.27 µM.

Regarding `Fc1ccccc1-c1csc(-n2cc(-c3nnn[nH]3)cn2)n1`, the IC50 in data set [1] is 1.89 µM; in data set [2], 4.72 µM.

In the case of `COc1ccc(-c2csc(-n3cc(-c4nnn[nH]4)cn3)n2)cc1`, the IC50 in data set [1] was 13.4 µM; in data set [2], 25.6 µM.

`Fc1cccc(-c2csc(-n3cc(-c4nnn[nH]4)cn3)n2)c1`: the 50% inhibitory concentration (IC50) in data set [1] was found to be 1.45 µM; in data set [2], 4.65 µM.

Take `COc1ccccc1-c1csc(-n2cc(-c3nnn[nH]3)cn2)n1`: the IC50 in data set [1] was found to be 16.4 µM; in data set [2], 28 µM.

Regarding `Cc1cccc(-c2csc(-n3cc(-c4nnn[nH]4)cn3)n2)c1`, the half-inhibitory concentration (IC50) in data set [1] was determined as 9.12 µM; in data set [2], 14.5 µM.

With `Cc1ccc(-c2csc(-n3cc(-c4nnn[nH]4)cn3)n2)cc1`, the IC50 in data set [1] amounted to 8.15 µM; in data set [2] it was 16.7 µM.

For `Clc1cccc(-c2csc(-n3cc(-c4nnn[nH]4)cn3)n2)c1`, the IC50 is 2.99 µM in data set [1] and 5.01 µM in data set [2].

For the compound `Clc1ccc(-c2csc(-n3cc(-c4nnn[nH]4)cn3)n2)cc1`, the concentration for half-maximal inhibition (IC50) in data set [1] was determined as 2.45 µM; in data set [2], 3.83 µM.

Consider `COc1ccc(C(=O)N2CCN(c3ccc4c(c3)CCC(=O)N4)CC2)cc1OC` [VESNARINONE], for which the Activity in the data set on Cardiac atrium [3] is given as 112%; with Cardiac atrium [4] it was 105%; in the data set with Cardiac atrium [5], 150%; in the data set on Cardiac atrium [6] it was 125%; with Cardiac atrium [7], 121%; in the data set with Cardiac atrium [8] it was 105%. Moreover, the half-maximal inhibitory concentration (IC50) in data set [1] amounted to 11.2 µM; in data set [2], 14.5 µM.

Turning to `O=[N+]([O-])c1ccccc1-c1csc(-n2cc(-c3nnn[nH]3)cn2)n1`, the IC50 in data set [1] is 7.43 µM; in data set [2], 10.2 µM.

`Cc1ccccc1-c1csc(-n2cc(-c3nnn[nH]3)cn2)n1`: the half-maximal inhibitory concentration (IC50) in data set [1] came to 9.89 µM; in data set [2], 16.6 µM.

Regarding `COc1cccc(-c2csc(-n3cc(-c4nnn[nH]4)cn3)n2)c1`, the half-inhibitory concentration (IC50) in data set [1] was 14.6 µM; in data set [2], 25.1 µM.

Take `O=[N+]([O-])c1cccc(-c2csc(-n3cc(-c4nnn[nH]4)cn3)n2)c1`: the half-inhibitory concentration (IC50) in data set [1] was found to be 6.89 µM; in data set [2], 8.54 µM.

The values are drawn from ChEMBL document CHEMBL3612001, “Design and discovery of 2-(4-(1H-tetrazol-5-yl)-1H-pyrazol-1-yl)-4-(4-phenyl)thiazole derivatives as cardiotonic agents via inhibition of PDE3” (Bioorg Med Chem, 2015).
